# In ChEMBL document CHEMBL4251718, “Isolation of Imaqobactin, an Amphiphilic Siderophore from the Arctic Marine Bacterium Variovorax Species RKJM285” (J Nat Prod, 2018):
# pIC50: −log10 of the molar value. The source made the active and inactive calls. No cut-off for these calls is given here.
# Tests used:
# [1] = Metal chelating activity assessed as V3+-compound complex formation after 1 hr by LC-HRMS analysis
# Summary of the method: (§1)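 500 μg of ligand was dissolved in 1 mL PBS (pH 7.5) and stirred with excess (15 mg) AlCl3, AuCl3 or VCl3 at room temperature for 1 h. Samples went through C18 SPE with a water wash and MeOH elution, were dried, and were redissolved at 500 μg mL−1 in MeOH. Complexes were detected by C18 LC-HRMS using a water/acetonitrile 0.1% formic acid gradient.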
# [2] = Metal chelating activity assessed as Au3+-compound complex formation after 1 hr by LC-HRMS analysis; summary of the method: as §1
# [3] = Metal chelating activity assessed as Al3+-compound complex formation after 1 hr by LC-HRMS analysis; summary of the method: as §1
# Staphylococcus aureus = test: Antibacterial activity against methicillin-resistant Staphylococcus aureus ATCC 33591 after 22 hrs by microbroth dilution method; assay type: functional, organism-based; details: ATCC 33591, 22 h
# Summary of the method: (§2)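 CLSI broth microdilution, run in triplicate. OD600 was read at time zero and again after 22 h at 37 °C, and percent growth inhibition was calculated from these readings. The free ligand and its Fe(III) and Ga(III) complexes were tested.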
# Staphylococcus warneri = test: Antimicrobial activity against Staphylococcus warneri ATCC 17917 after 22 hrs by micro broth dilution assay; assay type: functional, organism-based; details: ATCC 17917, 22 h; summary of the method: as §2
# Keratinocyte = test: Cytotoxicity against human epidermal keratinocytes after 24 hrs by alamar blue assay
# Summary of the method: (§3)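 Cytotoxicity was measured with Alamar blue. Fluorescence (ex 560/12, em 590 nm) was read at time zero and 4 h after Alamar blue addition, and IC50 values were calculated from these readings. The free ligand and its Fe(III) and Ga(III) complexes were tested.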
# Vero = test: Cytotoxicity against African green monkey Vero cells after 24 hrs by alamar blue assay; assay type: cell-based; details: chlorocebus sabaeus; summary of the method: as §3
# Enterococcus faecium = test: Antimicrobial activity against vancomycin-resistant Enterococcus faecium EF379 after 22 hrs by micro broth dilution assay; assay type: functional, organism-based; details: EF379, 22 h; summary of the method: as §2
# Proteus vulgaris = test: Antimicrobial activity against Proteus vulgaris ATCC 12454 after 22 hrs by micro broth dilution assay; assay type: functional, organism-based; details: ATCC 12454, 22 h; summary of the method: as §2
compound,measurement,setting,value
CCCCCCCCCCCC(=O)NC(CCCN(O)C=O)C(O)C(C)C(=O)N[C@@H](CO)C(=O)N[C@@H]1CCCN(O)C(=O)CC(C)OC(=O)[C@H]([C@@H](O)C(=O)O)NC(=O)[C@H]([C@@H](C)O)NC1=O (some centres undefined),Activity,[1],Active
same,Activity,[2],Active
same,Activity,[3],Active
same,pIC50,Staphylococcus aureus,4.46
same,pIC50,Staphylococcus warneri,4.55
same,Activity,Keratinocyte,Non-Toxic
same,Activity,Vero,Non-Toxic
same,pIC50,Enterococcus faecium,4.96
same,pIC50,Proteus vulgaris,4.85
